Laboratory results taken from ChEMBL document CHEMBL2434966, “Novel N-4-piperazinyl-ciprofloxacin-chalcone hybrids: synthesis, physicochemical properties, anticancer and topoisomerase I and II inhibitory activity” (Eur J Med Chem, 2013).

Assays:
[1] = test system: IGROV-1; experiment: Growth inhibition of human IGROV1 cells after 48 hrs by sulforhodamine B assay; assay type: functional; settings: IGROV-1, 48 h
Summary of the method: (§1)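 NCI 60-panel five-dose test at 10-fold dilutions, 10^-4 to 10^-8 M, with 48 h continuous exposure and SRB protein read-out. Percent growth derived from time-zero, untreated-control and treated absorbances. GI50 is the concentration where [(Ti-Tz)/(C-Tz)]×100 = 50. TGI is taken at Ti = Tz. LC50 is taken at [(Ti-Tz)/Tz]×100 = -50.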

[2] = Growth inhibition of human NCI-ADR-RES cells after 48 hrs by sulforhodamine B assay; assay type: functional; settings: for CC50: read-out: LC50 (the source's name)
Summary of the method: (§2)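 NCI five-dose screen on the full 60-cell-line panel. Cells were given 10-fold dilutions from 10^-4 to 10^-8 M with continuous 48 h exposure, and growth was read by SRB staining. Percent growth was taken from time-zero, control and treated absorbances. GI50, TGI and LC50 were then derived, the GI50 being the concentration that gives a 50% lower net protein increase than control.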

[3] = test system: HT-29; experiment: Growth inhibition of human HT-29 cells assessed as cell growth at 10^-5 M after 48 hrs by sulforhodamine B assay; assay type: functional; settings: HT-29, 48 h, read-out: Activity
Summary of the method: (§3)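 NCI 60-cell-line primary screen. Single concentration of 10^-5 M, 48 h incubation. End point by sulforhodamine B protein staining read spectrophotometrically. Reported as percent growth of treated cells relative to untreated control cells.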

[4] = test system: K562; experiment: Growth inhibition of human K562 cells assessed as cell growth at 10^-5 M after 48 hrs by sulforhodamine B assay; assay type: functional; settings: K562, 48 h, read-out: Activity; summary of the method: as §3
[5] = test system: OVCAR-4; experiment: Growth inhibition of human OVCAR4 cells assessed as cell growth at 10^-5 M after 48 hrs by sulforhodamine B assay; assay type: functional; settings: OVCAR-4, 48 h, read-out: Activity
Summary of the method: (§4)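 NCI 60-cell-line primary one-dose screen. Cells were exposed to a single 10^-5 M concentration for 48 h. The end point was sulforhodamine B protein staining, read spectrophotometrically. Results are reported as percent growth of treated cells relative to untreated control cells.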

[6] = test system: MDA-MB-435; experiment: Growth inhibition of human MDA-MB-435 cells after 48 hrs by sulforhodamine B assay; assay type: functional; settings: MDA-MB-435, 48 h; summary of the method: as §2
[7] = test system: PC-3; experiment: Growth inhibition of human PC3 cells assessed as cell growth at 10^-5 M after 48 hrs by sulforhodamine B assay; assay type: functional; settings: PC-3, 48 h, read-out: Activity; summary of the method: as §4
[8] = test system: HL-60(TB); experiment: Growth inhibition of human HL-60(TB) cells assessed as cell growth at 10^-5 M after 48 hrs by sulforhodamine B assay; assay type: functional; settings: HL-60, 48 h, read-out: Activity
Summary of the method: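 NCI one-dose primary screen: compound added once at 10^-5 M, cultures incubated 48 h, end point by SRB protein-binding dye. Result given as percent growth of treated cells relative to untreated control cells, measured spectrophotometrically.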

[9] = test system: NCI-H23; experiment: Growth inhibition of human NCI-H23 cells assessed as cell growth at 10^-5 M after 48 hrs by sulforhodamine B assay; assay type: functional; settings: NCI-H23, 48 h, read-out: Activity; summary of the method: as §4
[10] = target: DNA topoisomerase 2-alpha (Homo sapiens) (UniProt P11388); experiment: Inhibition of human topoisomerase 2alpha-mediated relaxation of supercoiled pBR322 DNA at 100 uM after 30 mins by agarose gel electrophoresis relative to control
Summary of the method: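 Human topo IIα (1 unit) with 200 ng supercoiled pBR322 in Tris-HCl pH 7.9, 50 mM NaCl, 5 mM MgCl2, 1 mM EDTA, 1 mM ATP, BSA, 30 min at 30 °C. DMSO was matched in the enzyme-only control. Stopped with EDTA; 1% agarose/TAE gel, ethidium stain, supercoiled band quantified by UV imaging. Etoposide was the positive control.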

[11] = target: T1, DNA topoisomerase 1 (Homo sapiens) (UniProt P11387); experiment: Inhibition of human recombinant topoisomerase 1-mediated relaxation of supercoiled pBR322 DNA at 20 uM after 30 mins by agarose gel electrophoresis relative to control
T1 sequence (whole entry): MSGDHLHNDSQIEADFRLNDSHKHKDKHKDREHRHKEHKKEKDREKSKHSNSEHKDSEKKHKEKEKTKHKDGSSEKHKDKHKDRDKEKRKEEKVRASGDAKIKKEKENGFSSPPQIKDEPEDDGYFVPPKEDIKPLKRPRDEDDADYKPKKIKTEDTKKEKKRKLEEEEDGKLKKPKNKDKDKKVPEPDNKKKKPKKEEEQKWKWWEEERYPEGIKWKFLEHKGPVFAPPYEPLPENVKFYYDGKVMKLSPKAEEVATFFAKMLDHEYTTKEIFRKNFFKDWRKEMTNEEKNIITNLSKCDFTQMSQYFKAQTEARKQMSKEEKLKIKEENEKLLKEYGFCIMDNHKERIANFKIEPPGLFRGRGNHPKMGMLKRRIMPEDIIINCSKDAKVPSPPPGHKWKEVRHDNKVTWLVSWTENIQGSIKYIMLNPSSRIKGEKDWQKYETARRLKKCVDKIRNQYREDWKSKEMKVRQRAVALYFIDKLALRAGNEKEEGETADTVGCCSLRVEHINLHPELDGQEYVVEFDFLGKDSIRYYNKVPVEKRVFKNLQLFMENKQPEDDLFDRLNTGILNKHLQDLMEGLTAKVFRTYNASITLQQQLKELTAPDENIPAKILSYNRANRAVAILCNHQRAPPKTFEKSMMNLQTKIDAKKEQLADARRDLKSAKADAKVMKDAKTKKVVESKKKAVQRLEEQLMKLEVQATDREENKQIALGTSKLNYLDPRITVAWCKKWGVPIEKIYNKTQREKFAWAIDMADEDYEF
Summary of the method: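 Recombinant human topo I (0.4 units) with 100 ng supercoiled pBR322, 37 °C for 30 min in Tris-HCl pH 7.9, 150 mM NaCl, 0.1% BSA, 1 mM spermidine, 5% glycerol. Compounds came from 20 mM DMSO stocks, with matched DMSO in the enzyme-only control. Stopped with sarcosyl; 1% agarose/TAE gel, ethidium stain, UV densitometry. Camptothecin was the positive control.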

[12] = test system: T47D; experiment: Growth inhibition of human T47D cells after 48 hrs by sulforhodamine B assay; assay type: functional
Summary of the method: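 NCI 60-cell panel, five concentrations (10-fold dilutions, 0.01–100 µM), 48 h continuous exposure; SRB protein stain read spectrophotometrically. Percent growth from time-zero, untreated-control and treated absorbances. GI50 is the concentration giving 50% lower net protein increase than control. Values beyond the tested range are reported as more or less than the highest or lowest concentration.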

[13] = test system: HOP-62; experiment: Growth inhibition of human HOP62 cells assessed as cell growth at 10^-5 M after 48 hrs by sulforhodamine B assay; assay type: functional; settings: HOP-62, 48 h, read-out: Activity; summary of the method: as §3
[14] = test system: A498; experiment: Growth inhibition of human A498 cells after 48 hrs by sulforhodamine B assay; assay type: functional; settings: A498, 48 h; summary of the method: as §1

DNA topoisomerase 2-alpha (Homo sapiens), sequence (P11388 whole entry): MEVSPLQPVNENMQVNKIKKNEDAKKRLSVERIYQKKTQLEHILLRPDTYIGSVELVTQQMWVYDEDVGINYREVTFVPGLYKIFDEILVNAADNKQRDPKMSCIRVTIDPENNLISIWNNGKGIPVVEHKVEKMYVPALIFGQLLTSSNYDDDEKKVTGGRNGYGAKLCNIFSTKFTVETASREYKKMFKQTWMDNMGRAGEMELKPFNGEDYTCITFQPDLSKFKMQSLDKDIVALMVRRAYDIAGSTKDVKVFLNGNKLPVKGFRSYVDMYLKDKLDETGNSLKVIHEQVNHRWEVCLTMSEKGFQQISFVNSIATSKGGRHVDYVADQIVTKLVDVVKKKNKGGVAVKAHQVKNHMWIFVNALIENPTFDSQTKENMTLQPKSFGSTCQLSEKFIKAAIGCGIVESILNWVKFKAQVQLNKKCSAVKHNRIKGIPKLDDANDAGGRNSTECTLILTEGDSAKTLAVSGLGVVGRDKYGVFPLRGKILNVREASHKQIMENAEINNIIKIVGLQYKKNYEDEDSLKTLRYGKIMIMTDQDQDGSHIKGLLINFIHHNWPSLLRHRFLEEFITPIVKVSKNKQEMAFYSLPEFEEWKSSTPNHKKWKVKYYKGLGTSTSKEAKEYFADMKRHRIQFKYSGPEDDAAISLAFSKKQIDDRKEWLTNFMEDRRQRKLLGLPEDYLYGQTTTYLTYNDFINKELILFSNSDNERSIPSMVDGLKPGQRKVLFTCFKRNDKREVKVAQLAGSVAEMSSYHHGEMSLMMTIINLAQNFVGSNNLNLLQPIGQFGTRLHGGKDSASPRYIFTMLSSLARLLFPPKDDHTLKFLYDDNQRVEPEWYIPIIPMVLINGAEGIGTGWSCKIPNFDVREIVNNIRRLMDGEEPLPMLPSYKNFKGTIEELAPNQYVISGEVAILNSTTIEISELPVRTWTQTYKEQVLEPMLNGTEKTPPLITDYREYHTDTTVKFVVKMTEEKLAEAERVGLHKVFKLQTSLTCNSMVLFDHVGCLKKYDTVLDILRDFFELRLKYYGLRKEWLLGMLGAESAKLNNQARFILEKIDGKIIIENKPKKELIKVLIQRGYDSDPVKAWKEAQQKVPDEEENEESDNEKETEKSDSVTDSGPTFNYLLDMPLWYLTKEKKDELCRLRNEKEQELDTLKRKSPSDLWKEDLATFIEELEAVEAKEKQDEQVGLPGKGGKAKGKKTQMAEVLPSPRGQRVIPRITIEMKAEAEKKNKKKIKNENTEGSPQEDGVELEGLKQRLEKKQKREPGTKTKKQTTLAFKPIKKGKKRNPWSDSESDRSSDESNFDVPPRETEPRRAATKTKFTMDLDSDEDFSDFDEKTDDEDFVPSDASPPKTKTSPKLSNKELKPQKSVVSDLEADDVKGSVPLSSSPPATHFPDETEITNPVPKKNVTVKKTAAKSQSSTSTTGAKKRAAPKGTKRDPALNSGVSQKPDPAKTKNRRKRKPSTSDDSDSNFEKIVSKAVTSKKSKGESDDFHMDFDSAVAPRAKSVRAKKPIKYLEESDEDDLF

| Structure (SMILES) | GI50 [1] [µM] | LC50 (concentration giving 50% net cell kill) [1] [µM] | TGI [1] [µM] | GI50 [2] [µM] | TGI [2] [µM] | CC50 [2] [µM] | growth at 10 µM [3] [%] | growth at 10 µM [4] [%] | growth at 10 µM [5] [%] | GI50 [6] [µM] | LC50 [6] [µM] | TGI [6] [µM] | growth at 10 µM [7] [%] | growth at 10 µM [8] [%] | growth at 10 µM [9] [%] | inhibition [10] [%] | inhibition [11] [%] | GI50 [12] [µM] | LC50 (concentration killing 50% of the cells present at time zero) [12] [µM] | TGI [12] [µM] | also measured |
| --- | --- | --- | --- | --- | --- | --- | --- | --- | --- | --- | --- | --- | --- | --- | --- | --- | --- | --- | --- | --- | --- |
| COc1cc(/C=C/C(=O)c2ccc(NC(=O)CN3CCN(c4cc5c(cc4F)c(=O)c(C(=O)O)cn5C4CC4)CC3)cc2)cc(OC)c1OC | 0.4 | 8.43 | 1.72 | 57.6 | > 100 | > 100 | -3.37 | 1.66 | 16.4 | 0.3 | > 100 | 1.7 | 21.5 | -33.7 | -35.6 | 5.2 | 11.5 | 2.4 | > 100 | > 100 | growth at 10 µM [13]: 4.38%; GI50 [14]: 0.36 µM; LC50 (concentration killing 50% of starting cells) [14]: 5.47 µM; TGI [14]: 1.8 µM |
| O=C(CN1CCN(c2cc3c(cc2F)c(=O)c(C(=O)O)cn3C2CC2)CC1)Nc1ccc(C(=O)/C=C/c2ccccc2)cc1 | 3.67 | > 100 | > 100 | 9.75 | > 100 | > 100 | 11.4 | 14.2 | 86.4 | 2.94 | > 100 | > 100 | 55.2 | 40.9 | 24 | 35.7 | 6.4 | 6.66 | > 100 | > 100 | growth at 10 µM [13]: 59.4%; GI50 [14]: 1.28 µM; LC50 (concentration killing 50% of starting cells) [14]: > 100 µM; TGI [14]: 7.37 µM |
